Experimental data: ChEMBL document CHEMBL1143577, “Syntheses and biological activities of rebeccamycin analogues with uncommon sugars” (J Med Chem, 2005)

Legend:
K562 = experiment: Inhibitory concentration against […] leukemia cell line in MTS assay; assay type: functional, cell-based; conditions: Homo sapiens
In short: (§1)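 Cells grown in RPMI 1640 with 10% FBS, 1% nonessential amino acids, penicillin-streptomycin, 37 °C, 5% CO2. Exponentially growing cells were then exposed to a range of compound concentrations for 72 h. MTS (2 mg/mL) plus PMS (25 µM) was added for 3 h, and absorbance was read at 490 nm. IC50 came from dose-response curves of % growth versus untreated control.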

SW-620 = experiment: Inhibitory concentration against SW620 colorectal carcinoma cell line in MTS assay; assay type: functional, cell-based, Homo sapiens; in short: as §1

Row | SMILES | IC50 (K562) | IC50 (SW-620; Homo sapiens, SW-620) | IC50 (SW-620; sw-620)
1 | CC1OC(n2c3ccccc3c3c4c(c5c6ccccc6[nH]c5c32)C(=O)OC4=O)CC(N)C1O (stereo not drawn) | 55 µM | > 100 µM | 
2 | CN1C(=O)c2c(c3c4ccccc4n(C4CC(O)C(O)C(CO)O4)c3c3[nH]c4ccccc4c23)C1=O (stereo not drawn) | 12 µM | 13 µM | 
3 | CC1OC(n2c3ccccc3c3c4c(c5c6ccccc6[nH]c5c32)C(=O)N(N)C4=O)CC(O)C1O (stereo not drawn) | > 100 µM | > 100 µM | 
4 | CN1C(=O)c2c(c3c4ccccc4[nH]c3c3[nH]c4ccccc4c23)C1=O | 40 µM | > 100 µM | 
5 | O=C1c2c(c3c4ccccc4n(C4OC(COCc5ccccc5)C(OCc5ccccc5)C(OCc5ccccc5)C4OCc4ccccc4)c3c3[nH]c4ccccc4c23)C(=O)N1CCCn1ccnc1 (stereo not drawn) | > 50 µM | > 50 µM | 
6 | CN1C(=O)c2c(c3c4ccccc4n(C4OC(CO)C(O)C(O)C4O)c3c3[nH]c4ccccc4c23)C1=O (stereo not drawn) | 3 µM | 5 µM | 
7 | CC1OC(n2c3ccccc3c3c4c(c5c6ccccc6[nH]c5c32)C(=O)OC4=O)CC(NCc2ccccc2)C1O (stereo not drawn) | 53 µM | 76 µM | 
8 | O=C1c2c(c3c4ccccc4n(C4OC(CO)C(O)C(O)C4O)c3c3[nH]c4ccccc4c23)C(=O)N1CCCn1ccnc1 (stereo not drawn) | 4 µM | 2 µM | 
9 | CC1OC(n2c3ccccc3c3c4c(c5c6ccccc6[nH]c5c32)C(=O)N(C)C4=O)CC(NCc2ccccc2)C1O (stereo not drawn) | 34 µM | > 100 µM | 
10 | CC1OC(n2c3ccccc3c3c4c(c5c6ccccc6[nH]c5c32)C(=O)N(C)C4=O)CC(O)C1O (stereo in doubt; 5) | 26 µM | 24 µM | 
11 | CC1OC(n2c3ccccc3c3c4c(c5c6ccccc6[nH]c5c32)C(=O)N(C)C4=O)CC(O)C1O (stereo in doubt; 6) |  |  | 34 µM
12 | CO[C@H]1[C@H](O)[C@@H](O)[C@H](n2c3c(Cl)cccc3c3c4c(c5c6cccc(Cl)c6[nH]c5c32)C(=O)NC4=O)O[C@@H]1CO [REBECCAMYCIN] | 6 µM | 4 µM | 
